# Reference: ChEMBL document CHEMBL1139480, “Urotensin-II receptor ligands. From agonist to antagonist activity” (J Med Chem, 2005)
# Activity calls are given as the source filed them. The rule behind the calls is not given here.
# Assays:
# Rattus norvegicus [1] = species: Rattus norvegicus; assay: Maximum contractile response of thoracic aorta in albino Wistar rat in the presence of human urotensin 2 after 30 min; type: functional; settings: 0.5 h
# Outline: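 Thoracic aorta from male albino Wistar rats (275–350 g), decapitated under ether anesthesia, was cut into paired strips in oxygenated Krebs–Henseleit and recorded isotonically under 5 mN load. The control strip received cumulative hU-II. The test strip received the antagonist for 30 min, then cumulative hU-II. KCl 80 mM at the end gave the maximal contraction. pK_B = log(dose ratio − 1) − log[antagonist], slope assumed −1.0, averaged over individual values. Competition was checked by Schild plot.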
# Rattus norvegicus [2] = species: Rattus norvegicus; assay: Maximum contractile response of thoracic aorta in albino Wistar rat after 30 min; type: functional; settings: for EC50: 0.5 h
# Urotensin-2 receptor [3] = target: T1, Urotensin-2 receptor (Homo sapiens, UniProt Q9UKP6); assay: Displacement of [125I]urotensin 2 from human UT receptor expressed in CHO-K1 cells; type: cell-based
# T1 sequence (Q9UKP6 whole entry): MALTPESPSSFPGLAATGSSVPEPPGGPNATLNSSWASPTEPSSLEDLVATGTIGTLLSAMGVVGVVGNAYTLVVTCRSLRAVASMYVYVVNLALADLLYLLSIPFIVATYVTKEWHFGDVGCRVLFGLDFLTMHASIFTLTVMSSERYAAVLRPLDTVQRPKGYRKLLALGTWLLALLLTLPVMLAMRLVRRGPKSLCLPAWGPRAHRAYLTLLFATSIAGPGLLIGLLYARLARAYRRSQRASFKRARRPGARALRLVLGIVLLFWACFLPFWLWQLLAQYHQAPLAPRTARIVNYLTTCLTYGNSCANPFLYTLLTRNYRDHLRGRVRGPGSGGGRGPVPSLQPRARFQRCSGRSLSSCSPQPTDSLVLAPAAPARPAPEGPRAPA
# Urotensin-2 receptor [4] = target: T2, Urotensin-2 receptor (Rattus norvegicus, UniProt P49684); assay: Antagonist activity at rat UT receptor; type: functional; settings: read-out: pA2 (converted)
# T2 sequence (P49684 whole entry): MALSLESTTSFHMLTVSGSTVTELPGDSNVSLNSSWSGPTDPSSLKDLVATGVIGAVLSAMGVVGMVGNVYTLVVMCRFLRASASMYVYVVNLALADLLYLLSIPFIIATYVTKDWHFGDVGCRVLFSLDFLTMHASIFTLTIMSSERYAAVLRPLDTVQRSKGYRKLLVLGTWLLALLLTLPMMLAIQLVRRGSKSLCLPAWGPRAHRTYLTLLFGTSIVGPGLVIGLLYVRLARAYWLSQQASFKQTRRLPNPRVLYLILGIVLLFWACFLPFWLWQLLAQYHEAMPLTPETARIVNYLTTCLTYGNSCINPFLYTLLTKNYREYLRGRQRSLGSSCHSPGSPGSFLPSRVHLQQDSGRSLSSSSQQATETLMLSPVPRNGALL
# Outline: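 The control strip received cumulative hU-II. The test strip received the antagonist for 30 min, then cumulative hU-II. KCl 80 mM at the end gave the maximal contraction. pK_B = log(dose ratio − 1) − log[antagonist], slope assumed −1.0, averaged over individual values. Competition was checked by Schild plot.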
compound,measurement,setting,value
CC(C)[C@H](NC(=O)[C@@H]1CSSC(C)(C)[C@H](NC(=O)[C@@H](N)CC(=O)O)C(=O)N[C@@H](Cc2ccccc2)C(=O)N[C@H](Cc2c[nH]c3ccccc23)C(=O)N[C@H](CCCN)C(=O)N[C@@H](Cc2ccc(O)cc2)C(=O)N1)C(=O)O [listing 1 of 2 here],Emax,Rattus norvegicus [1],25%
CC(C)[C@H](NC(=O)[C@@H]1CSSC[C@H](NC(=O)[C@@H](N)CC(=O)O)C(=O)N[C@@H](Cc2ccccc2)C(=O)N[C@H](Cc2c[nH]c3ccccc23)C(=O)N[C@@H](CCCCN)C(=O)N[C@@H](Cc2ccc(O)cc2)C(=O)N1)C(=O)O [listing 1 of 2 here],Emax,Rattus norvegicus [1],42%
CC(C)[C@H](NC(=O)[C@@H]1CSSC(C)(C)[C@@H](NC(=O)[C@@H](N)CC(=O)O)C(=O)N[C@@H](Cc2ccccc2)C(=O)N[C@H](Cc2c[nH]c3ccccc23)C(=O)N[C@H](CCCN)C(=O)N[C@@H](Cc2ccc(O)cc2)C(=O)N1)C(=O)O,Activity,Rattus norvegicus [2]; filed as partial agonist,Partial agonist
CC(C)[C@H](NC(=O)[C@@H]1CSSC[C@H](NC(=O)[C@@H](N)CC(=O)O)C(=O)N[C@@H](Cc2ccccc2)C(=O)N[C@@H](Cc2c[nH]c3ccccc23)C(=O)N[C@@H](CCCCN)C(=O)N[C@@H](Cc2ccc(O)cc2)C(=O)N1)C(=O)O [listing 1 of 2 here],EC50,Rattus norvegicus [2],2.51 nM
CC(C)[C@H](NC(=O)[C@@H]1CSSC[C@H](NC(=O)[C@@H](N)CC(=O)O)C(=O)N[C@@H](Cc2ccccc2)C(=O)N[C@H](Cc2c[nH]c3ccccc23)C(=O)N[C@@H](CCCCN)C(=O)N[C@@H](Cc2ccc(O)cc2)C(=O)N1)C(=O)O [listing 2 of 2 here],Ki,Urotensin-2 receptor [3],1.26 nM (antagonist)
same,EC50,Rattus norvegicus [2],63.1 nM
CC(C)[C@H](NC(=O)[C@@H]1CSSC(C)(C)[C@H](NC(=O)[C@@H](N)CC(=O)O)C(=O)N[C@@H](Cc2ccccc2)C(=O)N[C@@H](Cc2c[nH]c3ccccc23)C(=O)N[C@@H](CCCN)C(=O)N[C@@H](Cc2ccc(O)cc2)C(=O)N1)C(=O)O [listing 1 of 2 here],Emax,Rattus norvegicus [1],22%
CC(C)[C@H](NC(=O)[C@@H]1CSSC[C@H](NC(=O)[C@@H](N)CC(=O)O)C(=O)N[C@@H](Cc2ccccc2)C(=O)N[C@@H](Cc2c[nH]c3ccccc23)C(=O)N[C@@H](CCCN)C(=O)N[C@@H](Cc2ccc(O)cc2)C(=O)N1)C(=O)O [listing 1 of 2 here],Emax,Rattus norvegicus [1],36%
CC(C)[C@H](NC(=O)[C@@H]1CSSC(C)(C)[C@H](NC(=O)[C@@H](N)CC(=O)O)C(=O)N[C@@H](Cc2ccccc2)C(=O)N[C@@H](Cc2c[nH]c3ccccc23)C(=O)N[C@@H](CCCCN)C(=O)N[C@@H](Cc2ccc(O)cc2)C(=O)N1)C(=O)O [listing 1 of 2 here],Emax,Rattus norvegicus [1],97%
CC(C)[C@H](NC(=O)[C@@H]1CSSC(C)(C)[C@H](NC(=O)[C@@H](N)CC(=O)O)C(=O)N[C@@H](Cc2ccccc2)C(=O)N[C@H](Cc2c[nH]c3ccccc23)C(=O)N[C@H](CCCN)C(=O)N[C@@H](Cc2ccc(O)cc2)C(=O)N1)C(=O)O [listing 2 of 2 here],Ki,Urotensin-2 receptor [3],398 nM (antagonist)
CC(C)[C@H](NC(=O)[C@@H]1CSSC[C@H](NC(=O)[C@@H](N)CC(=O)O)C(=O)N[C@@H](Cc2ccccc2)C(=O)N[C@H](Cc2c[nH]c3ccccc23)C(=O)N[C@@H](CCCN)C(=O)N[C@@H](Cc2ccc(O)cc2)C(=O)N1)C(=O)O,Ki,Urotensin-2 receptor [3],12.6 nM (antagonist)
same,Kb,Urotensin-2 receptor [4],10 nM (antagonist)
CC(C)[C@H](NC(=O)[C@@H]1CSSC(C)(C)[C@H](NC(=O)[C@@H](N)CC(=O)O)C(=O)N[C@@H](Cc2ccccc2)C(=O)N[C@H](Cc2c[nH]c3ccccc23)C(=O)N[C@@H](CCCCN)C(=O)N[C@@H](Cc2ccc(O)cc2)C(=O)N1)C(=O)O [listing 1 of 2 here],Emax,Rattus norvegicus [1],33%
CC(C)[C@H](NC(=O)[C@@H]1CSSC[C@H](NC(=O)[C@@H](N)CC(=O)O)C(=O)N[C@@H](Cc2ccccc2)C(=O)N[C@@H](Cc2c[nH]c3ccccc23)C(=O)N[C@@H](CCCN)C(=O)N[C@@H](Cc2ccc(O)cc2)C(=O)N1)C(=O)O [listing 2 of 2 here],Ki,Urotensin-2 receptor [3],10 nM (antagonist)
same,Kb,Urotensin-2 receptor [4],50.1 nM (antagonist)
CC(C)[C@H](NC(=O)[C@@H]1CSSC[C@@H](NC(=O)[C@@H](N)CC(=O)O)C(=O)N[C@@H](Cc2ccccc2)C(=O)N[C@@H](Cc2c[nH]c3ccccc23)C(=O)N[C@@H](CCCN)C(=O)N[C@@H](Cc2ccc(O)cc2)C(=O)N1)C(=O)O,Activity,Rattus norvegicus [2]; filed as partial agonist,Partial agonist
CC(C)[C@H](NC(=O)[C@@H]1CSSC(C)(C)[C@@H](NC(=O)[C@@H](N)CC(=O)O)C(=O)N[C@@H](Cc2ccccc2)C(=O)N[C@H](Cc2c[nH]c3ccccc23)C(=O)N[C@@H](CCCN)C(=O)N[C@@H](Cc2ccc(O)cc2)C(=O)N1)C(=O)O,Activity,Rattus norvegicus [2],inactive
CC(C)[C@H](NC(=O)[C@@H]1CSSC[C@@H](NC(=O)[C@@H](N)CC(=O)O)C(=O)N[C@@H](Cc2ccccc2)C(=O)N[C@H](Cc2c[nH]c3ccccc23)C(=O)N[C@@H](CCCN)C(=O)N[C@@H](Cc2ccc(O)cc2)C(=O)N1)C(=O)O,Activity,Rattus norvegicus [2],inactive
CC(C)[C@H](NC(=O)[C@@H]1CSSC[C@H](NC(=O)[C@@H](N)CC(=O)O)C(=O)N[C@@H](Cc2ccccc2)C(=O)N[C@@H](Cc2c[nH]c3ccccc23)C(=O)N[C@@H](CCCCN)C(=O)N[C@@H](Cc2ccc(O)cc2)C(=O)N1)C(=O)O [listing 2 of 2 here],Emax,Rattus norvegicus [1],100%
CC(C)[C@H](NC(=O)[C@@H]1CSSC(C)(C)[C@H](NC(=O)[C@@H](N)CC(=O)O)C(=O)N[C@@H](Cc2ccccc2)C(=O)N[C@H](Cc2c[nH]c3ccccc23)C(=O)N[C@@H](CCCN)C(=O)N[C@@H](Cc2ccc(O)cc2)C(=O)N1)C(=O)O,Ki,Urotensin-2 receptor [3],2000 nM (antagonist)
same,Activity,Rattus norvegicus [2],inactive
CC(C)[C@H](NC(=O)[C@@H]1CSSC(C)(C)[C@H](NC(=O)[C@@H](N)CC(=O)O)C(=O)N[C@@H](Cc2ccccc2)C(=O)N[C@@H](Cc2c[nH]c3ccccc23)C(=O)N[C@@H](CCCN)C(=O)N[C@@H](Cc2ccc(O)cc2)C(=O)N1)C(=O)O [listing 2 of 2 here],Ki,Urotensin-2 receptor [3],15.8 nM (antagonist)
CC(C)[C@H](NC(=O)[C@@H]1CSSC[C@H](NC(=O)[C@H](CC(=O)O)NC(=O)[C@@H]2CCCN2C(=O)[C@@H](NC(=O)[C@@H](N)CCC(=O)O)[C@@H](C)O)C(=O)N[C@@H](Cc2ccccc2)C(=O)N[C@@H](Cc2c[nH]c3ccccc23)C(=O)N[C@@H](CCCCN)C(=O)N[C@@H](Cc2ccc(O)cc2)C(=O)N1)C(=O)O [HUMAN UROTENSIN II],EC50,Rattus norvegicus [2],5.01 nM
same,Emax,Rattus norvegicus [1],100%
CC(C)[C@H](NC(=O)[C@@H]1CSSC(C)(C)[C@@H](NC(=O)[C@@H](N)CC(=O)O)C(=O)N[C@@H](Cc2ccccc2)C(=O)N[C@@H](Cc2c[nH]c3ccccc23)C(=O)N[C@@H](CCCN)C(=O)N[C@@H](Cc2ccc(O)cc2)C(=O)N1)C(=O)O,Activity,Rattus norvegicus [2]; filed as partial agonist,Partial agonist
CC(C)[C@H](NC(=O)[C@@H]1CSSC(C)(C)[C@H](NC(=O)[C@@H](N)CC(=O)O)C(=O)N[C@@H](Cc2ccccc2)C(=O)N[C@@H](Cc2c[nH]c3ccccc23)C(=O)N[C@@H](CCCCN)C(=O)N[C@@H](Cc2ccc(O)cc2)C(=O)N1)C(=O)O [listing 2 of 2 here],EC50,Rattus norvegicus [2],0.251 nM
CC(C)[C@H](NC(=O)[C@@H]1CSSC(C)(C)[C@H](NC(=O)[C@@H](N)CC(=O)O)C(=O)N[C@@H](Cc2ccccc2)C(=O)N[C@H](Cc2c[nH]c3ccccc23)C(=O)N[C@@H](CCCCN)C(=O)N[C@@H](Cc2ccc(O)cc2)C(=O)N1)C(=O)O [listing 2 of 2 here],Ki,Urotensin-2 receptor [3],1.26 nM (antagonist)
same,EC50,Rattus norvegicus [2],63.1 nM
